Assay results published in ChEMBL document CHEMBL1157789, “Design, synthesis and SAR of phenylamino-substituted 5,11-dihydro-dibenzo[a,d]cyclohepten-10-ones and 11H-dibenzo[b,f]oxepin-10-ones as p38 MAP kinase inhibitors” (Bioorg Med Chem Lett, 2010).
Calls of active or inactive are those of the source. The calls are words filed in the database; no cut-off is given here.

How the values were obtained:
[1] = Inhibition of p38 assessed as rate of ATF-2 phosphorylation by immunosorbent non-radioactive enzyme assay
In short: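 p38α MAP kinase ELISA-type (immunosorbent, non-radioactive) assay. Enzyme was incubated with ATP at 100 µM, ATF-2 as substrate, and test compound at 10^-5 to 10^-8 M. Activity was read as the rate of ATF-2 phosphorylation. SB203580 served as the reference inhibitor.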

[2] = target: RAC-alpha serine/threonine-protein kinase (Homo sapiens) (UniProt P31749); assay: Inhibition of AKT1 at 10 uM
Sequence of RAC-alpha serine/threonine-protein kinase (Homo sapiens) (P31749 whole entry): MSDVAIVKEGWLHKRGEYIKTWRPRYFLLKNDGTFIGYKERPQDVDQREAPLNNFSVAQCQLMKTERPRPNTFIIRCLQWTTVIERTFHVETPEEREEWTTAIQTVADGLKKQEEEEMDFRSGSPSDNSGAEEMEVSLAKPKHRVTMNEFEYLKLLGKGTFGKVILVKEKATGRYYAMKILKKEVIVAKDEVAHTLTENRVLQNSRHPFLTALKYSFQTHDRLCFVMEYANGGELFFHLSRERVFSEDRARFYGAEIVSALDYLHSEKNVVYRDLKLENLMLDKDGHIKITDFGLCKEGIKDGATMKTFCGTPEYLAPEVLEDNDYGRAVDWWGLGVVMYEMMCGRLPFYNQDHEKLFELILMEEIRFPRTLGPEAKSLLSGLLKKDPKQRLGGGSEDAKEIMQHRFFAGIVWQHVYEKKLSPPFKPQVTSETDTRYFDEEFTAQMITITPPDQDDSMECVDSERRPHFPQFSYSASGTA

[3] = target: T1, NUAK family SNF1-like kinase 1 (Homo sapiens) (UniProt O60285); assay: Inhibition of ARK5 at 10 uM
T1 sequence (whole entry): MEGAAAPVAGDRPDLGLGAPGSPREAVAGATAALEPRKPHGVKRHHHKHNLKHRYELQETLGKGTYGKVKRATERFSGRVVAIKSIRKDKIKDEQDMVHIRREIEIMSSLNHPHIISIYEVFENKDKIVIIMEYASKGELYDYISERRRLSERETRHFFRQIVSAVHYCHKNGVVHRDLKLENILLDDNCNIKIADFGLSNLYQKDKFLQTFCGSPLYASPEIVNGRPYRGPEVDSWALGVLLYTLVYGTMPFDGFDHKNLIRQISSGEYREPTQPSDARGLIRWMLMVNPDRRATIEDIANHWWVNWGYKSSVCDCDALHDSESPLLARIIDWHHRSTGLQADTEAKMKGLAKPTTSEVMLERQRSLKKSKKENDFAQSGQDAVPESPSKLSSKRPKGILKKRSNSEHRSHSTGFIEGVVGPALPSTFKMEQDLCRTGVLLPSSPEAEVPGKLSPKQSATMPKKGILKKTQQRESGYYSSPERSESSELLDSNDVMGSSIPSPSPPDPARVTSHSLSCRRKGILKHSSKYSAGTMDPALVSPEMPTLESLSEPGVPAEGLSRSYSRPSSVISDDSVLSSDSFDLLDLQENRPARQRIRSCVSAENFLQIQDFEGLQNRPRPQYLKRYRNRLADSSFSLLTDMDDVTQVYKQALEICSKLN

[4] = target: Aurora kinase B (Homo sapiens) (UniProt Q96GD4); assay: Inhibition of Aurora B at 10 uM
[5] = target: Tyrosine-protein kinase receptor UFO (Homo sapiens) (UniProt P30530); assay: Inhibition of AXL at 10 uM
[6] = system: Serine/threonine-protein kinase B-raf (Homo sapiens), P15056 [V600E]; assay: Inhibition of B-Raf V600E mutant at 10 uM
Sequence of Serine/threonine-protein kinase B-raf (Homo sapiens), P15056 [V600E] (P15056 whole entry V600E): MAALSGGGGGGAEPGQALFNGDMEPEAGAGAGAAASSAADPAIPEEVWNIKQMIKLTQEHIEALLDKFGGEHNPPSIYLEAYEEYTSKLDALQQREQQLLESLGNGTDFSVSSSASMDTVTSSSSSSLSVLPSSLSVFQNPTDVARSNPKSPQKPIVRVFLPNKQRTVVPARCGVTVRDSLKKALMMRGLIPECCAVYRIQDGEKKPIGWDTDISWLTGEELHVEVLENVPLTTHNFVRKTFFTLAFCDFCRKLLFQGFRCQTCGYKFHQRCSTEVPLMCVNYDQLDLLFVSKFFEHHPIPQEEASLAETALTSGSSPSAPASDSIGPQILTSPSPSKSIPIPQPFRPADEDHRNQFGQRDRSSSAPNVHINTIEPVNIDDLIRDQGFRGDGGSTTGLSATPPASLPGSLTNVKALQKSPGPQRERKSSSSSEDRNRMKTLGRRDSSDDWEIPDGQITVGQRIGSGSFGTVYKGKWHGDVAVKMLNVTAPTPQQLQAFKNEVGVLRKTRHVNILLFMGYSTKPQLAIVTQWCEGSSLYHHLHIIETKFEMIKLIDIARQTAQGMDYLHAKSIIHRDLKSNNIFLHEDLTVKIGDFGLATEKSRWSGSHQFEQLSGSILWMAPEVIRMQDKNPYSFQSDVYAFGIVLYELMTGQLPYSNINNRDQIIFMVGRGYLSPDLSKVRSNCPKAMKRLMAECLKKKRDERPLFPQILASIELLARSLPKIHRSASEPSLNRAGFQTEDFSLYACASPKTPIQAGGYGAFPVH

[7] = target: Casein kinase II subunit alpha (Homo sapiens) (UniProt P68400); assay: Inhibition of CK2alpha1 at 10 uM
Sequence of Casein kinase II subunit alpha (Homo sapiens) (P68400 whole entry, looked up): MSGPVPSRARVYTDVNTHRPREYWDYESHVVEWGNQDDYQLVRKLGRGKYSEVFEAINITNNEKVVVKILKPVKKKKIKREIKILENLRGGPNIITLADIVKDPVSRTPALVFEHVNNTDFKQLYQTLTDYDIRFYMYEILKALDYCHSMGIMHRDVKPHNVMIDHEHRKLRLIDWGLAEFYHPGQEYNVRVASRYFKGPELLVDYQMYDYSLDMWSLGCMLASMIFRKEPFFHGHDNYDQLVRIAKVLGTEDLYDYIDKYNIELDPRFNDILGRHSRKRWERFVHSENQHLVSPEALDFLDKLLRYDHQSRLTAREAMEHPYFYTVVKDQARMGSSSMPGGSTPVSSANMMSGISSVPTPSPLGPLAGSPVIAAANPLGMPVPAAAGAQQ

[8] = target: Focal adhesion kinase 1 (Homo sapiens) (UniProt Q05397); assay: Inhibition of FAK at 10 uM
[9] = target: Insulin-like growth factor 1 receptor (Homo sapiens) (UniProt P08069); assay: Inhibition of IGF1R at 10 uM
Sequence of Insulin-like growth factor 1 receptor (Homo sapiens) (P08069 31-736 limits assumed): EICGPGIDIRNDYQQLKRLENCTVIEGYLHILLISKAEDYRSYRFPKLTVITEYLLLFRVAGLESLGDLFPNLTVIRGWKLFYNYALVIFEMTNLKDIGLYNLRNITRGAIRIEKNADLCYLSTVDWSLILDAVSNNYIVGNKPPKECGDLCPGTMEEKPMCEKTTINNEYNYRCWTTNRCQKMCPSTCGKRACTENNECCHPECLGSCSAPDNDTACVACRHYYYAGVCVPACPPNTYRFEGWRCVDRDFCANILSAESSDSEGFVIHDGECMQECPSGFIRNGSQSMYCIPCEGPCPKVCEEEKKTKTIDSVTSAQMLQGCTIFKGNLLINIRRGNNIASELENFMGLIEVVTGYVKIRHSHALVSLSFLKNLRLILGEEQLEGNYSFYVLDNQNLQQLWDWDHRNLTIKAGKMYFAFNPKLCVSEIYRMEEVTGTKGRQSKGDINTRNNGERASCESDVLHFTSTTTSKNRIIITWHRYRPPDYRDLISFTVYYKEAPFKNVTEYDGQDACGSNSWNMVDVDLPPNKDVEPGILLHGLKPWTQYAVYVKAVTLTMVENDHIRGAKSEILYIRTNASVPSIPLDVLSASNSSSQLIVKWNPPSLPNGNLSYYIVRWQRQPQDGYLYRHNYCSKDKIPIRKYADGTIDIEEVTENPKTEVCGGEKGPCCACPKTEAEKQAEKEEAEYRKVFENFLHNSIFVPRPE
Sequence of Insulin-like growth factor 1 receptor (Homo sapiens) (P08069 741-1367 limits assumed): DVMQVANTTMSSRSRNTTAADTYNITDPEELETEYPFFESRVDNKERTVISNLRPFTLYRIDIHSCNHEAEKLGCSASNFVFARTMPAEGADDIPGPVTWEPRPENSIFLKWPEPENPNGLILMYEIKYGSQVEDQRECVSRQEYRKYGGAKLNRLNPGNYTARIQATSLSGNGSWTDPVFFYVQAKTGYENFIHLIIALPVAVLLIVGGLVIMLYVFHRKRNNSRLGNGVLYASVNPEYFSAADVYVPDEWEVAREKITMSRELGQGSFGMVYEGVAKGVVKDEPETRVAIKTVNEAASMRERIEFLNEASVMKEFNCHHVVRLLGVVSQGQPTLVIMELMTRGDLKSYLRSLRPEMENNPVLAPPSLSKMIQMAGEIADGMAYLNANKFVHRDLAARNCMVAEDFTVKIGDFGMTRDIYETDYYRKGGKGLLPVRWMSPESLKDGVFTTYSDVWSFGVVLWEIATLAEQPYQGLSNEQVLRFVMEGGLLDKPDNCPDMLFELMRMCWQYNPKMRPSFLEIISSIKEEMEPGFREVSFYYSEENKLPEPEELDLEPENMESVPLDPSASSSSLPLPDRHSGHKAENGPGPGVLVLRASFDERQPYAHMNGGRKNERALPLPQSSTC

[10] = target: Insulin receptor (Homo sapiens) (UniProt P06213); assay: Inhibition of INSR at 10 uM
Sequence of Insulin receptor (Homo sapiens) (P06213 28-758 limits assumed): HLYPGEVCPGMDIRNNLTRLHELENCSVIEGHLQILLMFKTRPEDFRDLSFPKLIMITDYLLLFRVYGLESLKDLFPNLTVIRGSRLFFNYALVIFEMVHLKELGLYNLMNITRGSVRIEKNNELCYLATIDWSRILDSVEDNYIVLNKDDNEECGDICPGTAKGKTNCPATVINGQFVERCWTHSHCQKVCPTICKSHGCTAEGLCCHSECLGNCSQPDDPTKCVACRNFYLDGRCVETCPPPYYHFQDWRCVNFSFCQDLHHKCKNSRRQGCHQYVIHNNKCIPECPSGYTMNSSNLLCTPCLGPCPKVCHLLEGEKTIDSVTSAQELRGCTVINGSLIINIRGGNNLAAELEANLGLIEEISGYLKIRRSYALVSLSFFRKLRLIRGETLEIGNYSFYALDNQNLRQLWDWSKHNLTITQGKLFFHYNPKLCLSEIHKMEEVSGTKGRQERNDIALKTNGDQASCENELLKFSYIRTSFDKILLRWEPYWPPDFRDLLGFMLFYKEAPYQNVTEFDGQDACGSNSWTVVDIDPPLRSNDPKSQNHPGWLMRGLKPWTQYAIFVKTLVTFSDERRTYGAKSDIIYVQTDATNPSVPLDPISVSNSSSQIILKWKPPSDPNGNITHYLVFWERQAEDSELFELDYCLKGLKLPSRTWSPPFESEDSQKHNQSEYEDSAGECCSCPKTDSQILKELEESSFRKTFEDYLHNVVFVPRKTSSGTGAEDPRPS
Sequence of Insulin receptor (Homo sapiens) (P06213 763-1382 limits assumed): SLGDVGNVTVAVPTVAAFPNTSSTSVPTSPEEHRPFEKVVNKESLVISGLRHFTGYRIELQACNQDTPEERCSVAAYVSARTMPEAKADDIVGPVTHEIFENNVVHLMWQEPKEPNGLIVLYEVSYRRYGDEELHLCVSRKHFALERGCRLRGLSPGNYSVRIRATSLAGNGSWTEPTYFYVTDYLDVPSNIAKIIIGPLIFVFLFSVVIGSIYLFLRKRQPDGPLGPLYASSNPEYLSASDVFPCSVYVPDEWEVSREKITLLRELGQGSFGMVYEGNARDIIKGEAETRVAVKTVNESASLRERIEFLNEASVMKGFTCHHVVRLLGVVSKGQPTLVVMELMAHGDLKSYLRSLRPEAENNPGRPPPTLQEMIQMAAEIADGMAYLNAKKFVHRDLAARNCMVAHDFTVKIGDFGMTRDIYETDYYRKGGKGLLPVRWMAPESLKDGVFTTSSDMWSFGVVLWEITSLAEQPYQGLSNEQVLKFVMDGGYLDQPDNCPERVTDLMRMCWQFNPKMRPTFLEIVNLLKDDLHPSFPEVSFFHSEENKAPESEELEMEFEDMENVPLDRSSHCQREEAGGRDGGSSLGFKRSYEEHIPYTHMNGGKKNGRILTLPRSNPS

[11] = target: Hepatocyte growth factor receptor (Homo sapiens) (UniProt P08581); assay: Inhibition of MET at 10 uM
[12] = target: Serine/threonine-protein kinase PLK1 (Homo sapiens) (UniProt P53350); assay: Inhibition of PLK1 at 10 uM
Sequence of Serine/threonine-protein kinase PLK1 (Homo sapiens) (P53350 whole entry): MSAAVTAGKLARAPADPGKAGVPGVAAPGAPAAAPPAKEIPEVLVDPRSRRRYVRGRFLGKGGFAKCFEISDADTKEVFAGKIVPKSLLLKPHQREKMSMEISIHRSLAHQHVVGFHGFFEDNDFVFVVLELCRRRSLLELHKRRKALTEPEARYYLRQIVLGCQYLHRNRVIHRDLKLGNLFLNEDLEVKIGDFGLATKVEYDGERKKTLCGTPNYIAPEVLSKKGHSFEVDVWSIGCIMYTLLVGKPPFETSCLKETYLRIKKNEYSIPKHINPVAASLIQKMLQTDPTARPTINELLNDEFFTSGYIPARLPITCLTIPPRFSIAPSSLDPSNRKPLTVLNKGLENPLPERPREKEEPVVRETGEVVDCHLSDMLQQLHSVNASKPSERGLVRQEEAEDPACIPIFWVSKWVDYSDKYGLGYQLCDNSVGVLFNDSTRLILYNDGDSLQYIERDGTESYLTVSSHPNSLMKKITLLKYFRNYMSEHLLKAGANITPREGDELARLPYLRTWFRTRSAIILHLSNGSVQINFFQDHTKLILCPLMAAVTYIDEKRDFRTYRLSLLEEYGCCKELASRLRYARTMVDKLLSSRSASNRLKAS

[13] = target: Serine/threonine-protein kinase N1 (Homo sapiens) (UniProt Q16512); assay: Inhibition of PRK1 at 10 uM
[14] = target: T2, Serine/threonine-protein kinase PLK4 (Homo sapiens) (UniProt O00444); assay: Inhibition of SAK at 10 uM
T2 sequence (whole entry): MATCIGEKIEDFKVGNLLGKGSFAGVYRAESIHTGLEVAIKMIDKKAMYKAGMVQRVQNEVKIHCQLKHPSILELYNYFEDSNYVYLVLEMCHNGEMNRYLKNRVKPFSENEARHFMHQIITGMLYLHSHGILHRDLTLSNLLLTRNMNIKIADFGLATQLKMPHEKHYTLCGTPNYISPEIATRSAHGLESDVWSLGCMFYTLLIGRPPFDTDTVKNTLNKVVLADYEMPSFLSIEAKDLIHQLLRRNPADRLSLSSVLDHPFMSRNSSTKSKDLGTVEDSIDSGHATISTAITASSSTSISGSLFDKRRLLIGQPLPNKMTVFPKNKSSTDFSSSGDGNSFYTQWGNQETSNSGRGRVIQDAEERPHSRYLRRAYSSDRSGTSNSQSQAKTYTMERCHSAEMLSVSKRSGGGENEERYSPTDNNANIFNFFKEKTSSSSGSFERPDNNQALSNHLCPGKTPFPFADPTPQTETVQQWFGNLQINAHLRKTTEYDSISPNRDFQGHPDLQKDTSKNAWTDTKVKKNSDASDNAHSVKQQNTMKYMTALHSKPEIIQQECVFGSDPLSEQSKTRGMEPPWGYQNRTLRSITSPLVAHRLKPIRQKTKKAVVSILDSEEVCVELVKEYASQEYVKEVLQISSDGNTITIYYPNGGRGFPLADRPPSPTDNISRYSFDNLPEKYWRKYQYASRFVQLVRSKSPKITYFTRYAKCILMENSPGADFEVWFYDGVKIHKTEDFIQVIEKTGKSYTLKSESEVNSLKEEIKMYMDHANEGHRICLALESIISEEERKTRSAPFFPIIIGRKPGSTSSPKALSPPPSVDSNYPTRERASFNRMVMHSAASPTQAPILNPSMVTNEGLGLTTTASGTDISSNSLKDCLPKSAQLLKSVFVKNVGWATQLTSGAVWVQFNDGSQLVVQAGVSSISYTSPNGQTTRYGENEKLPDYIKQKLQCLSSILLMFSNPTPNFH

[15] = target: Proto-oncogene tyrosine-protein kinase Src (Homo sapiens) (UniProt P12931); assay: Inhibition of SRC at 10 uM
[16] = target: BDNF/NT-3 growth factors receptor (Homo sapiens) (UniProt Q16620); assay: Inhibition of TRKB at 10 uM
[17] = target: Vascular endothelial growth factor receptor 2 (Homo sapiens) (UniProt P35968); assay: Inhibition of VGFR2 at 10 uM

Compound | IC50 [1] [nM] | inhibition [2] | inhibition [3] | inhibition [4] | inhibition [5] | inhibition [6] | inhibition [7] | inhibition [8] | inhibition [9] | inhibition [10] | inhibition [11] | inhibition [12] | inhibition [13] | inhibition [14] | inhibition [15] | inhibition [16] | inhibition [17]
Nc1ccccc1Nc1ccc2c(c1)CC(=O)c1ccccc1C2 | 2100 | inactive | inactive | inactive | inactive | inactive | inactive | inactive | inactive | inactive | inactive | inactive | inactive | inactive | inactive | inactive | inactive
O=C1Cc2ccccc2Cc2cc(Nc3ccc(F)cc3F)ccc21 | 1510 | inactive | inactive | inactive | inactive | inactive | inactive | inactive | inactive | inactive | inactive | inactive | inactive | inactive | inactive | inactive | inactive
Nc1ccccc1Nc1ccc2c(c1)Cc1ccccc1C(=O)C2 | 1930 | inactive | inactive | inactive | inactive | inactive | inactive | inactive | inactive | inactive | inactive | inactive | inactive | inactive | inactive | inactive | inactive
Nc1cc(F)ccc1Nc1ccc2c(c1)Oc1ccccc1NC2=O | 2920 | inactive | inactive | inactive | inactive | inactive | inactive | inactive | inactive | inactive | inactive | inactive | inactive | inactive | inactive | inactive | inactive
Nc1ccccc1Nc1ccc2c(c1)C(=O)Cc1ccccc1C2 | 4010 | inactive | inactive | inactive | inactive | inactive | inactive | inactive | inactive | inactive | inactive | inactive | inactive | inactive | inactive | inactive | inactive
Nc1ccccc1Nc1ccc2c(c1)Cc1ccccc1CC2=O | 990 | inactive | inactive | inactive | inactive | inactive | inactive | inactive | inactive | inactive | inactive | inactive | inactive | inactive | inactive | inactive | inactive
Nc1ccccc1Nc1ccc2c(c1)Oc1ccccc1NC2=O | 2700 | inactive | inactive | inactive | inactive | inactive | inactive | inactive | inactive | inactive | inactive | inactive | inactive | inactive | inactive | inactive | inactive
Nc1cc(F)ccc1Nc1ccc2c(c1)Cc1ccccc1C(=O)C2 | 3820 | inactive | inactive | inactive | inactive | inactive | inactive | inactive | inactive | inactive | inactive | inactive | inactive | inactive | inactive | inactive | inactive
O=C1Cc2ccccc2Cc2cc(Nc3ccccc3)ccc21 | 1750 | inactive | inactive | inactive | inactive | inactive | inactive | inactive | inactive | inactive | inactive | inactive | inactive | inactive | inactive | inactive | inactive
Nc1cc(F)ccc1Nc1ccc2c(c1)Cc1ccccc1CC2=O | 1720 | inactive | inactive | inactive | inactive | inactive | inactive | inactive | inactive | inactive | inactive | inactive | inactive | inactive | inactive | inactive | inactive
